High-throughput results (PubChem)
mABHD4 FP: inhibitors of mouse ABHD4; Q8VD66; purified mABHD4, FP-Rh probe fluorescence polarization; inhibition, % at 8.92 µM; actives 0.54% (n = 370,000); AID 720543;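 active means inhibition exceeding the mean over every tested compound plus 3 SD, cut at about 30% in these data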;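 further: 0% = plate median of compound wells and 100% = S159A mutant with DMSO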
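Test system: mABHD4 protein | Buffer or medium: HEPES pH 7.0 buffer, 150 mM NaCl, 0.01% Pluronic F-127 | Probe or stimulus: FP-Rh fluorescent activity-based probe, added after compound pre-incubation | Timing: Pre-incubation 45 min, probe exposure 60 min, at 25 °C | Technique: Fluorescence polarization, excitation 525 nm, emission 598 nm, BODIPY TMR filters | Repeats: Single well per compound (singlicate)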
PRMT1 inh: blocks human protein arginine methyltransferase 1. Q99873. inhibition, % at 2.79 µM. recombinant PRMT1, activity-based probe fluorescence polarization. actives 1.3% (n = 370,000);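 active means inhibition above about 21% made by adding two undisclosed values, limit read from the data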
TCR CD3 inh: inhibitors of human TCR-CD3 interaction | TAMRA-labeled TCR probe fluorescence, biochemical | actives 0.37% (n = 360,000) | inhibition, % at 9.4 µM;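 further: recombinant mutant TCR 2C K166C tagged with TAMRA read by polarization; 0% = receptor in buffer alone and 100% = receptor with positive control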
HTRA1 inh: blocks human HTRA1 serine peptidase | recombinant HTRA1, FP-rhodamine activity-based probe, fluorescence polarization | actives 0.5% (n = 340,000) | AID 504803 | inhibition, % at 5.96 µM; in the data active means inhibition above about 36%;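 further: 0% = enzyme with DMSO and 100% = wells lacking enzyme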
SIAE primary: blocks human sialic acid acetylesterase. Q9HAT2. SIAE FP-Rh probe binding, fluorescence polarization. inhibition, % at 9.66 µM. actives 0.69% (n = 370,000);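 active means inhibition above a cutoff: mean of compounds within the control limits plus 3 SD of those, cut at about 17% in these data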;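 further: 0% = plate median of compound wells and 100% = probe without SIAE protein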
Target sequence (Q9HAT2 whole entry, looked up): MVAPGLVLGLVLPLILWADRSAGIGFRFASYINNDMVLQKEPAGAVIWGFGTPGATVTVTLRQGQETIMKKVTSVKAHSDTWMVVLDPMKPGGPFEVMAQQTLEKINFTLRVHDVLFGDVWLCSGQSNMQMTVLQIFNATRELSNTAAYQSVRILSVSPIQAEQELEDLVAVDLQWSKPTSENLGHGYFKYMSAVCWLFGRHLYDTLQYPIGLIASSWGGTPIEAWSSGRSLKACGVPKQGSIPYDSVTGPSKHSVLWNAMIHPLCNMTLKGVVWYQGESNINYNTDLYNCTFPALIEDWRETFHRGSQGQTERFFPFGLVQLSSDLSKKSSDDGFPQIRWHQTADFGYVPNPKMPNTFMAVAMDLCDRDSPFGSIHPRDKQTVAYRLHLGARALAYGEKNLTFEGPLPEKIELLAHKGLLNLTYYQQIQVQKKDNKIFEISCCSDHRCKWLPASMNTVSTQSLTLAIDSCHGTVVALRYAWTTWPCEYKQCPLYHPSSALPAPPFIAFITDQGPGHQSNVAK
rCAG binder: molecules binding r(CAG) RNA repeats; r(CAG) RNA repeat, TO-PRO-1 dye displacement fluorescence; inhibition, % at 3 µM; actives 1.3% (n = 370,000); AID 651821;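 active means inhibition above the plate cutoff, the mean of all test compounds on that plate plus 3 SD, cut at about 35% in these data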;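 further: 0% = DMSO alone and 100% = 100 µM mitoxantrone as full dye displacement; higher means more dye released from RNA so lower well fluorescence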
BSA TAMRA ctr: BSA probe counter-screen for TCR-CD3 inhibitors. AID 652035. shares compounds with TCR CD3 inh. TAMRA-labeled BSA probe fluorescence counterscreen. actives 10% (n = 1,200). inhibition, % at 9.4 µM; in the data active means inhibition above about 23%;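 further: 0% = buffer low control and 100% = reference high control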
TCR-CD3 conf: TCR-CD3 interaction inhibition, confirmation; AID 652036; shares compounds with TCR CD3 inh; inhibition, % at 9.4 µM; actives 48% (n = 1,200); TAMRA-labeled TCR probe fluorescence binding assay
Numbers without * were called inactive; x = no result given. Sampled rows, rich in hits. Any-hit rate of the full collection: about 3.5%. Unless noted, no stated cut-off is given here; in the data, active means inhibition above about 19%; inactive means the rest.

SMILES	mABHD4 FP	PRMT1 inh	TCR CD3 inh	HTRA1 inh	SIAE primary	rCAG binder	BSA TAMRA ctr	TCR-CD3 conf
Cc1onc(-c2ccccc2)c1C(=O)NN=Cc1cc(Cl)cc(Cl)c1O	12.6	-1.4	27.3*	x	8.1	29.3	-12.2	33.5*
O=C1c2cccc3c(N4CCCCC4)ccc(c23)C(=O)N1c1ccccn1	-5.5	7.7	7.8	-2.5	3.8	-14.3	x	x
O=C(NCC(c1ccccc1)c1ccccc1)[C@H](Cc1ccccc1)NC1(C(=O)NC2CCCCC2)CCOCC1	-1.7	-0.6	x	x	-4.0	x	x	x
COc1ccccc1N(C)S(=O)(=O)c1ccc(C(=O)NNC(=O)c2ccccc2O)cc1	3.4	-3.2	23.3*	13.9	5.0	20.6	-1.4	23.6*
COC(=O)/C(=C/Nc1ccccc1)[N+](=O)[O-]	2.5	5.2	-1.4	8.4	2.6	-1.8	x	x
C=CCN1C(=O)[C@@H](CC(=O)NCCC(C)C)[C@]2(C(=O)OC)CCCCC=C12	-3.0	-4.1	x	x	3.2	0.8	x	x
CCOc1ccc(C(=O)Nc2cc(-c3nc4ccccc4[nH]3)ccc2Cl)cc1[N+](=O)[O-]	-50.1	-1.0	25.1*	-48.0	-78.1	24.4	19.5	39.6*
O=C(NC(=O)c1ccccc1F)OCc1ccc(Cl)cc1Cl	-18.3	-2.4	28.1*	-6.1	-0.9	-1.4	-0.9	3.4
COc1ccccc1/C=N/NC(=O)c1ccc(N(C)S(=O)(=O)c2ccccc2)cc1	-4.3	2.1	23.2*	-33.4	-11.8	3.2	10.0	10.1
COc1ccccc1-c1nnc(SCC(=O)N2CCCC2)o1	1.1	-3.2	21.1*	-7.6	7.6	1.2	0.9	18.6
Clc1ccc(-c2cnc3cccnn23)cc1	0.5	-1.2	-1.0	x	1.7	2.4	x	x
O=C(NN=C1CCCC1)c1ccccc1O	6.7	-2.2	22.5*	13.2	8.1	6.0	-14.8	15.3
Cc1nc(N)sc1-c1csc(Nc2ncccn2)n1	10.9	0.9	19.6*	15.7	6.9	17.1	14.8	20.4*
NNC(=O)c1nc[nH]c1C(=O)Nc1ccccc1[N+](=O)[O-]	-1.0	0.9	30.1*	-1.1	2.3	8.6	-6.7	10.2
OCC[C@@H]1C[C@@H](O)[C@H](O)[C@]2(OCCc3ccccc32)O1	3.9	0.6	1.0	-5.5	-4.2	0.7	x	x
Cc1ccc(-n2c(SCC(=O)Nc3ccc(Oc4ccccc4)cc3)nnc2-c2ccco2)cc1	-7.6	-0.5	x	x	-0.4	9.0	x	x
Cc1cc(/C=C2\SC(=O)NC2=O)c(C)n1-c1ccc(N(C)C)cc1	6.9	5.6	27.4*	-0.7	10.2	21.3	2.2	3.8
O=C(NCCc1c[nH]c2ccccc12)OCc1cn(Cc2cccc(F)c2)nn1	0.7	3.9	x	x	0.3	2.5	x	x
Cn1cccc1CC(=O)NNC(=S)NC(=O)c1ccccc1Br	9.8	3.4	28.0*	6.6	3.5	7.2	-3.8	16.4
COc1ccccc1N(C)S(=O)(=O)c1ccc(Cl)c(C(=O)NNC(=O)c2ccccc2O)c1	1.7	-1.1	32.5*	34.2	-4.2	25.3	-9.8	25.0*
Cc1ccc(NC(=O)CN(C)C(=O)c2cccc(-n3cccc3)c2)cc1	-0.4	-4.1	22.4*	-18.1	-2.0	7.9	-8.7	14.9
COCCN1C(=O)C2=C(C1=O)C1N(C)c3ccccc3[C@@]13C[C@@H](CO)N(C(=O)CCC(=O)OC)C3=N2 (stereo partly drawn)	2.9	1.5	x	x	-3.5	2.7	x	x
CSCCC(NC(=O)c1ccccc1Cl)C(=O)NNC(=O)c1ccccc1O (stereo not drawn)	5.7	-0.7	29.3*	16.7	5.4	4.2	-3.5	18.2
COc1ccc(OC)c(S(=O)(=O)N2CCCCC2C(=O)N2CCN(CCO)CC2)c1 (stereo not drawn)	2.6	4.2	x	x	4.1	9.2	x	x
Cc1ccc(-c2ccc(C3C(C#N)=C(N)Oc4n[nH]c(C)c43)o2)cc1 (stereo not drawn)	12.5	7.9	0.4	4.5	12.7	11.4	x	x
SMILES	mABHD4 FP	PRMT1 inh	TCR CD3 inh	HTRA1 inh	SIAE primary	rCAG binder	BSA TAMRA ctr	TCR-CD3 conf
Cc1cccc(OCC(=O)NN2C(=O)C3C4C=CC(O4)C3C2=O)c1 (stereo not drawn)	5.8	0.7	2.8	10.2	-3.4	-3.0	x	x
COC(=O)[C@]12C[C@H](CC(=O)NCC3CCCCC3)C(=O)N(CCc3ccc(OC)c(OC)c3)C1=C[C@H](C(C)(C)C)O[C@@H]2C	2.5	0.8	3.9	x	3.9	4.9	x	x
Cc1ccc(NC(=S)N(Cc2cccc(Br)c2)CC2CCC(C(=O)O)CC2)cc1 (stereo not drawn)	-22.3	1.5	13.0	-4.9	3.8	24.1	x	x
O=C(Nc1ccc2c(c1)OCO2)C1COc2ccccc2O1 (stereo not drawn)	-0.6	-0.7	48.2*	3.9	6.8	-1.2	-0.9	-1.6
COC(=O)[C@]12C[C@H](CC(=O)N3CCN(C(=O)C4CC4)CC3)C(=O)N(Cc3ccco3)C1=C[C@H](C(C)C)O[C@@H]2C1CC1	2.0	2.7	x	x	0.7	2.5	x	x
O=C(NNC(=O)c1ccccc1O)c1cc2ccccc2o1	15.7	0.3	33.1*	6.1	0.0	8.0	-8.9	21.8*
COc1ccc(C2CC3CN(C4CCCCC4)C(=O)C3N2C)cc1 (stereo not drawn)	7.0	3.9	x	x	5.6	1.8	x	x
O=C(N/N=C/C1CC=CCC1)c1ccc(Cl)cc1O (stereo not drawn)	12.9	1.1	20.4*	25.2	2.7	15.8	-9.0	11.8
COc1ccc(S[C@]2(C(=O)N3CCN(c4ncccn4)CC3)CC(=O)N[C@@H]2c2ccc(OC)cc2)cc1	1.0	8.0	x	x	-4.0	5.8	x	x
CCOC(=O)CC[C@H]1CC[C@]2(CCCN(C3CCCCC3)C2)O1	-0.2	-3.1	x	x	3.9	-0.1	x	x
CC(C)CS(=O)(=O)C1=NSC2=NC(=O)/C(=C\c3ccc(OC(=O)c4ccco4)cc3)C(=N)N21	5.6	2.5	-2.7	-1.5	-20.5	24.2	x	x
O=[N+]([O-])c1ccc(COc2cccc(CNc3ccc(F)cc3)c2)cc1	-10.5	1.8	-1.4	-6.8	-0.5	5.2	x	x
CCOC(=O)[C@]12CCCC=C1N(CCCOC)C(=O)[C@@H]2CC(=O)N1CCN(C(=O)c2ccco2)CC1	-3.4	4.7	x	x	3.9	0.3	x	x
COC(=O)CCCn1cc(CN2CC=CS2(=O)=O)nn1	6.6	-0.6	x	x	-1.0	2.9	x	x
O=C(NNC(=O)C1COc2ccccc2O1)c1ccccc1O (stereo not drawn)	5.9	0.8	28.7*	21.0	7.5	1.5	-11.8	24.8*
C/C(Cn1cnc([N+](=O)[O-])n1)=N\NC(=O)c1ccc(O)cc1O	1.5	-3.2	19.0*	4.0	3.2	3.3	-3.2	3.2
Nc1ccc(N(CCO)CCO)cc1	22.1	19.7	27.2*	28.6	15.1	-10.2	18.8	11.9
CCOC(=O)N1CCN(C(=O)C[C@H]2C[C@@]3(C(=O)OC)C(=C[C@H](C(C)C)O[C@@H]3C3CC3)N(CCc3ccc(OC)c(OC)c3)C2=O)CC1	0.8	-3.3	x	x	-1.2	1.9	x	x
O=C(C(=O)N1CCC(c2ccccc2)CC1)c1ccc(F)c(F)c1	-12.4	4.3	23.7*	x	-1.1	-1.1	3.4	-0.1
O=C(c1cccc(C(F)(F)F)c1)N1CC[C@H]2[C@H](CCCN2Cc2ccc(F)cc2)C1	-0.3	0.8	x	x	2.8	-0.8	x	x
